Results as given in ChEMBL document CHEMBL1140915, “Second-generation highly potent and selective inhibitors of the hepatitis C virus NS3 serine protease” (J Med Chem, 2009).

Tests used:
[1] = Inhibition of HCV NS3 protease in absence of human serum; parameters: species or system Hepacivirus hominis
Method in brief: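 Continuous enzymatic assay using NS4A-tethered single-chain HCV NS3 serine protease, without human serum. Ki* is the equilibrium constant, which includes the reversible covalent ketone–serine bond. Compounds were tested as P1 diastereomer mixtures (2:1 to 1:2) that equilibrate rapidly under assay conditions.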

Hepatitis C virus = test: Antiviral activity against HCV assessed as inhibition of virus replication by cell based assay in absence of human serum; assay type: functional, Hepacivirus hominis
Method in brief: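 Replicon-based cellular assay run without human serum. EC90 is the concentration that inhibits replicon replication by 90%. Compounds were tested as rapidly equilibrating P1 diastereomer mixtures.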

[2] = Selectivity for HCV NS3 protease over human neutrophil elastase
Method in brief: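 Compounds were also assayed against human neutrophil elastase. Selectivity is expressed as the HNE/HCV ratio of the two enzyme potencies.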

[3] = AUC in rat at 10 mg/kg, po administered with 20% HPBCD; assay type: ADME, organism-based; parameters: dose 10 mg/kg, route oral; settings: plasma
[4] = Bioavailability in monkey at 3 mg/kg, po administered with 0.4% hydroxypropyl methylcellulose; assay type: ADME, organism-based, Macaca mulatta; settings: rhesus monkey, in vivo

SMILES | Ki [1] [nM] | EC90 (Hepatitis C virus) [nM] | Ratio [2] | AUC [3] [µM·h] | bioavailability [4] [%]
C=CCNC(=O)C(=O)C(CCCC)NC(=O)[C@@H]1[C@@H]2[C@H](CN1C(=O)[C@@H](NC(=O)NC(CN1C(=O)CCNC1=O)C(C)(C)C)C(C)(C)C)C2(C)C (single isomer, unassigned) | 4 | 150 | 4300 |  | 
C=CCNC(=O)C(=O)C(CCCC)NC(=O)[C@@H]1[C@@H]2[C@H](CN1C(=O)[C@@H](NC(=O)NC(CN1C(=O)CNC1=O)C(C)(C)C)C(C)(C)C)C2(C)C (single isomer, unassigned) | 8 | 1000 | 1200 |  | 
CC(C)(C)NC(=O)N[C@H](C(=O)N1C[C@H]2[C@@H]([C@H]1C(=O)NC(CC1CCC1)C(=O)C(N)=O)C2(C)C)C(C)(C)C (some centres undefined) [BOCEPREVIR] | 14 | 350 |  |  | 4
C=CCNC(=O)C(=O)C(CCCC)NC(=O)[C@@H]1[C@@H]2[C@H](CN1C(=O)C(NC(=O)NC(CN1C(=O)CC(C)(C)CC1=O)C(C)(C)C)C1Cc3ccccc3C1)C2(C)C (single isomer, unassigned) | 4 | 100 | 1800 |  | 
C=CCNC(=O)C(=O)C(CCCC)NC(=O)[C@@H]1[C@@H]2[C@H](CN1C(=O)C(NC(=O)NC(CN1C(=O)CC(C)(C)CC1=O)C(C)(C)C)C1(C)Cc3ccccc3C1)C2(C)C (single isomer, unassigned) | 32 | 80 | 220 |  | 
C=CCNC(=O)C(=O)C(CCCC)NC(=O)[C@@H]1[C@@H]2[C@H](CN1C(=O)[C@@H](NC(=O)NC(CN1C(=O)N(C)C(C)(C)C1=O)C(C)(C)C)C(C)(C)C)C2(C)C (single isomer, unassigned) | 8 | 60 | 1600 |  | 
C=CCNC(=O)C(=O)C(CCCC)NC(=O)[C@@H]1[C@@H]2[C@H](CN1C(=O)[C@@H](NC(=O)N[C@@H](CN1C(=O)c3ccccc3C1=O)C(C)(C)C)C(C)(C)C)C2(C)C (some centres undefined) | 30 | 750 | 500 |  | 
C=CCNC(=O)C(=O)C(CCCC)NC(=O)[C@@H]1[C@@H]2[C@H](CN1C(=O)[C@@H](NC(=O)N[C@@H](CN1C(=O)CN(C)C1=O)C(C)(C)C)C(C)(C)C)C2(C)C (some centres undefined) | 19 | 250 | 1200 |  | 
C=CCNC(=O)C(=O)C(CCCC)NC(=O)[C@@H]1[C@@H]2[C@H](CN1C(=O)C(NC(=O)NC(CN1C(=O)CC(C)(C)CC1=O)C(C)(C)C)C1(C)CCCCC1)C2(C)C (single isomer, unassigned) | 4 | 45 | 1000 |  | 
C=CCNC(=O)C(=O)C(CCCC)NC(=O)[C@@H]1[C@@H]2[C@H](CN1C(=O)[C@@H](NC(=O)NC(CN1C(=O)CCN(C)C1=O)C(C)(C)C)C(C)(C)C)C2(C)C (single isomer, unassigned) | 7 | 60 | 1400 |  | 
C=CCNC(=O)C(=O)C(CCCC)NC(=O)[C@@H]1[C@@H]2[C@H](CN1C(=O)[C@@H](NC(=O)NC(CN1C(=O)CN(c3ccccc3)CC1=O)C(C)(C)C)C(C)(C)C)C2(C)C (single isomer, unassigned) | 12 | 100 | 90 |  | 
CCCCC(NC(=O)[C@@H]1[C@@H]2[C@H](CN1C(=O)[C@@H](NC(=O)N[C@@H](CN1C(=O)CC(C)(C)CC1=O)C(C)(C)C)C(C)(C)C)C2(C)C)C(=O)C(=O)NCc1ccccn1 (some centres undefined) | 22 | 80 | 2500 |  | 
CCCCC(NC(=O)[C@@H]1[C@@H]2[C@H](CN1C(=O)[C@@H](NC(=O)NC(CN1C(=O)CC(C)(C)CC1=O)C(C)(C)C)C(C)(C)C)C2(C)C)C(=O)C(=O)NCc1cccs1 (single isomer, unassigned) | 12 | 100 | 900 |  | 
CCCCC(NC(=O)[C@@H]1[C@@H]2[C@H](CN1C(=O)[C@@H](NC(=O)N[C@@H](CN1C(=O)CC(C)(C)CC1=O)C(C)(C)C)C(C)(C)C)C2(C)C)C(=O)C(=O)NCc1ccccc1 (some centres undefined) | 14 | 40 | 1100 |  | 
C=CCNC(=O)C(=O)C(CCCC)NC(=O)[C@@H]1[C@@H]2[C@H](CN1C(=O)[C@@H](NC(=O)N[C@@H](CN1C(=O)C3CC3C1=O)C(C)(C)C)C(C)(C)C)C2(C)C (some centres undefined) | 5 | 70 | 9500 |  | 

Next, values leading:

Ki [1] [nM] | EC90 (Hepatitis C virus) [nM] | Ratio [2] | AUC [3] [µM·h] | bioavailability [4] [%] | SMILES
5 | 30 | 6100 |  |  | CCCCC(NC(=O)[C@@H]1[C@@H]2[C@H](CN1C(=O)[C@@H](NC(=O)N[C@@H](CN1C(=O)CC(C)(C)CC1=O)C(C)(C)C)C(C)(C)C)C2(C)C)C(=O)C(=O)NC1CC1 (some centres undefined)
7 | 30 | 11000 | 0.5 |  | C=CCNC(=O)C(=O)C(CCC1CC1)NC(=O)[C@@H]1[C@@H]2[C@H](CN1C(=O)[C@@H](NC(=O)NC(CN1C(=O)CC(C)(C)CC1=O)C(C)(C)C)C(C)(C)C)C2(C)C (single isomer, unassigned)
6 | 60 | 7000 |  |  | C=CCNC(=O)C(=O)C(CCCC)NC(=O)[C@@H]1[C@@H]2[C@H](CN1C(=O)[C@@H](NC(=O)NC(CN1C(=O)C3CCC(C3)C1=O)C(C)(C)C)C(C)(C)C)C2(C)C (single isomer, unassigned)
4 | 40 | 9300 | 1.58 |  | C=CCNC(=O)C(=O)C(CCCC)NC(=O)[C@@H]1[C@@H]2[C@H](CN1C(=O)[C@@H](NC(=O)NC(CN1C(=O)CC(C)(C)CC1=O)C(C)(C)C)C(C)(C)C)C2(C)C (single isomer, unassigned)
7 | 35 | 3100 |  |  | C=CCNC(=O)C(=O)C(CCCC)NC(=O)[C@@H]1[C@@H]2[C@H](CN1C(=O)[C@@H](NC(=O)N[C@@H](CN1C(=O)CCC(C)(C)C1=O)C(C)(C)C)C(C)(C)C)C2(C)C (some centres undefined)
11 | 250 | 2500 |  |  | C=CCNC(=O)C(=O)C(CCCC)NC(=O)[C@@H]1[C@@H]2[C@H](CN1C(=O)[C@@H](NC(=O)N[C@@H](CN1C(=O)NC(C)(C)C1=O)C(C)(C)C)C(C)(C)C)C2(C)C (some centres undefined)
13 | 70 | 8200 |  |  | CCCCC(NC(=O)[C@@H]1[C@@H]2[C@H](CN1C(=O)[C@@H](NC(=O)NC(CN1C(=O)CC(C)(C)CC1=O)C(C)(C)C)C(C)(C)C)C2(C)C)C(=O)C(=O)NCC (single isomer, unassigned)
21 | 80 | 910 |  |  | CCCCC(NC(=O)[C@@H]1[C@@H]2[C@H](CN1C(=O)[C@@H](NC(=O)NC(CN1C(=O)CC(C)(C)CC1=O)C(C)(C)C)C(C)(C)C)C2(C)C)C(=O)C(=O)NCCC (single isomer, unassigned)
13 | 230 | 2000 |  |  | C=CCNC(=O)C(=O)C(CCCC)NC(=O)[C@@H]1[C@@H]2[C@H](CN1C(=O)[C@@H](NC(=O)NC(CN1C(=O)CCC1=O)C(C)(C)C)C(C)(C)C)C2(C)C (single isomer, unassigned)
8 | 150 | 69000 | 0.44 |  | C=CCNC(=O)C(=O)C(CCCC)NC(=O)[C@@H]1[C@@H]2[C@H](CN1C(=O)[C@@H](NC(=O)N[C@@H](CN1C(=O)CCCC1=O)C(C)(C)C)C(C)(C)C)C2(C)C (some centres undefined)
4 | 40 | 1600 |  |  | C=CCNC(=O)C(=O)C(CCC)NC(=O)[C@@H]1[C@@H]2[C@H](CN1C(=O)[C@@H](NC(=O)NC(CN1C(=O)CC(C)(C)CC1=O)C(C)(C)C)C(C)(C)C)C2(C)C (single isomer, unassigned)
2 | 40 | 230 |  |  | C#CCCC(NC(=O)[C@@H]1[C@@H]2[C@H](CN1C(=O)[C@@H](NC(=O)NC(CN1C(=O)CC(C)(C)CC1=O)C(C)(C)C)C(C)(C)C)C2(C)C)C(=O)C(=O)NCC=C (single isomer, unassigned)
7 | 40 | 6400 |  |  | C=CCNC(=O)C(=O)C(CC1CCC1)NC(=O)[C@@H]1[C@@H]2[C@H](CN1C(=O)[C@@H](NC(=O)N[C@@H](CN1C(=O)CC(C)(C)CC1=O)C(C)(C)C)C(C)(C)C)C2(C)C (some centres undefined)
6 | 40 | 9500 | 0.36 |  | C=CCNC(=O)C(=O)C(CCCC)NC(=O)[C@@H]1[C@@H]2[C@H](CN1C(=O)[C@@H](NC(=O)NC(CN1C(=O)CN(C)CC1=O)C(C)(C)C)C(C)(C)C)C2(C)C (single isomer, unassigned)
2 | 45 | 2400 | 0.45 |  | C=CCNC(=O)C(=O)C(CCCC)NC(=O)[C@@H]1[C@@H]2[C@H](CN1C(=O)[C@@H](NC(=O)NC(CN1C(=O)CC(C)(C)CC1=O)C(C)(C)C)C1CCCCC1)C2(C)C (single isomer, unassigned)
6 | 200 | 3800 |  |  | C=CCNC(=O)C(=O)C(CCCC)NC(=O)[C@@H]1[C@@H]2[C@H](CN1C(=O)[C@@H](NC(=O)NC(CN1C(=O)CC3(CCCC3)CC1=O)C(C)(C)C)C(C)(C)C)C2(C)C (single isomer, unassigned)
8 | 500 | 7200 |  |  | C=CCNC(=O)C(=O)C(CCCC)NC(=O)[C@@H]1[C@@H]2[C@H](CN1C(=O)[C@@H](NC(=O)NC(CN1C(=O)COCC1=O)C(C)(C)C)C(C)(C)C)C2(C)C (single isomer, unassigned)
8 | 40 | 2500 |  |  | C=CCNC(=O)C(=O)C(CCCC)NC(=O)[C@@H]1[C@@H]2[C@H](CN1C(=O)[C@@H](NC(=O)NC(CN1C(=O)CC(C)(CC)CC1=O)C(C)(C)C)C(C)(C)C)C2(C)C (single isomer, unassigned)
